Data set [1] has as its target Receptor-interacting serine/threonine-protein kinase 2 (Homo sapiens) (UniProt O43353). The experiment in a line: Inhibition of human RIPK2 assessed as remaining activity at 10 uM in presence of ATP by radiometric kinase assay relative to control.
Data set [2] in a line: Tmax in BALB/C mouse spleen at 10 mg/kg, iv by LC/MS-MS analysis. Type of data set: ADME, organism-based.
Data set [3] concerns the target Mitogen-activated protein kinase 11 (Homo sapiens) (UniProt Q15759). The experiment in a line: Inhibition of human p38b MAPK assessed as remaining activity at 10 uM in presence of ATP by radiometric kinase assay relative to control.
For data set [4], the target named is Rho-associated protein kinase 2 (Homo sapiens) (UniProt O75116). The experiment in a line: Inhibition of human ROCK2 assessed as remaining activity at 10 uM in presence of ATP by radiometric kinase assay relative to control.
Data set [5] addresses Serine/threonine-protein kinase N2 (Homo sapiens) (UniProt Q16513). The experiment in a line: Inhibition of human PRK2 assessed as remaining activity at 10 uM in presence of ATP by radiometric kinase assay relative to control.
The target of data set [6] is MAP kinase-activated protein kinase 3 (Homo sapiens) (UniProt Q16644). The experiment in a line: Inhibition of human MAPKAP-K3 assessed as remaining activity at 10 uM in presence of ATP by radiometric kinase assay relative to control.
Chain of MAP kinase-activated protein kinase 3 (Homo sapiens) (Q16644 whole entry, looked up): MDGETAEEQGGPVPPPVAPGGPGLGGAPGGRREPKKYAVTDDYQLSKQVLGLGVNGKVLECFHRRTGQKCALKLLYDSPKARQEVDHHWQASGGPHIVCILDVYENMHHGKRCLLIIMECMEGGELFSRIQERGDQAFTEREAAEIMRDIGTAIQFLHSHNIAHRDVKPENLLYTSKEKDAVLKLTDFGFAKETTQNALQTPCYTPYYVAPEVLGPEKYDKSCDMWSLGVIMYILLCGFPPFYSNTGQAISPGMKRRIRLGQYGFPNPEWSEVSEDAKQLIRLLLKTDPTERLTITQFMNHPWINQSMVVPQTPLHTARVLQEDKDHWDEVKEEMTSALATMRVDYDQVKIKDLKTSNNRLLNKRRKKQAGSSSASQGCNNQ
Data set [7] addresses MAP kinase-activated protein kinase 5 (Homo sapiens) (UniProt Q8IW41). The experiment in a line: Inhibition of human PRAK assessed as remaining activity at 10 uM in presence of ATP by radiometric kinase assay relative to control.
The target of data set [8] is Serine/threonine-protein kinase tousled-like 1 (Homo sapiens) (UniProt Q9UKI8). The experiment in a line: Inhibition of human TLK1 assessed as remaining activity at 10 uM in presence of ATP by radiometric kinase assay relative to control.
Chain of Serine/threonine-protein kinase tousled-like 1 (Homo sapiens) (Q9UKI8 whole entry): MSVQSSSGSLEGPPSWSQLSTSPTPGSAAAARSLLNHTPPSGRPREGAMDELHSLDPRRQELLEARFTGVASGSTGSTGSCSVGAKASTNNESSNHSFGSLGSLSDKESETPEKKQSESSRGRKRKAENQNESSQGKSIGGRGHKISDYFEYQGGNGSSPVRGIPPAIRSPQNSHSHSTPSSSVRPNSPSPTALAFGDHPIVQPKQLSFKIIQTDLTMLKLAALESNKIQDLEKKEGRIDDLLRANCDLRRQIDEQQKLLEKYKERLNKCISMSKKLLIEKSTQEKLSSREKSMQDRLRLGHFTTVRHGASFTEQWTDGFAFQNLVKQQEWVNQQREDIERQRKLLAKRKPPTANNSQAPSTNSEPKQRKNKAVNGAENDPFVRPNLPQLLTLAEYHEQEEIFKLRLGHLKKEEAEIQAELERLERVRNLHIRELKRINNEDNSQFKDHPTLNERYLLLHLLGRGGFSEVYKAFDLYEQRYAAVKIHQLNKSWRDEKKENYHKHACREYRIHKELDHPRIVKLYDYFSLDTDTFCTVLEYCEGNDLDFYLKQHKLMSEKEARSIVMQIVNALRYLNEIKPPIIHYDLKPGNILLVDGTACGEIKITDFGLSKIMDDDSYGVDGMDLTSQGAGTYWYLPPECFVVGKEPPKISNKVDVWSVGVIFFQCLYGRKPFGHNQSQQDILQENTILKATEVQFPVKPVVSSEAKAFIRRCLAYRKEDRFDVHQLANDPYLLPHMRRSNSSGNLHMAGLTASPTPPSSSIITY
Data set [9] has as its target Serine/threonine-protein kinase MARK2 (Homo sapiens) (UniProt Q7KZI7). The experiment in a line: Inhibition of human MARK2 assessed as remaining activity at 10 uM in presence of ATP by radiometric kinase assay relative to control.
In data set [10] the target is Serine/threonine-protein kinase pim-2 (Homo sapiens) (UniProt Q9P1W9). The experiment in a line: Inhibition of human PIM2 assessed as remaining activity at 10 uM in presence of ATP by radiometric kinase assay relative to control.
Chain of Serine/threonine-protein kinase pim-2 (Homo sapiens) (Q9P1W9 whole entry, looked up): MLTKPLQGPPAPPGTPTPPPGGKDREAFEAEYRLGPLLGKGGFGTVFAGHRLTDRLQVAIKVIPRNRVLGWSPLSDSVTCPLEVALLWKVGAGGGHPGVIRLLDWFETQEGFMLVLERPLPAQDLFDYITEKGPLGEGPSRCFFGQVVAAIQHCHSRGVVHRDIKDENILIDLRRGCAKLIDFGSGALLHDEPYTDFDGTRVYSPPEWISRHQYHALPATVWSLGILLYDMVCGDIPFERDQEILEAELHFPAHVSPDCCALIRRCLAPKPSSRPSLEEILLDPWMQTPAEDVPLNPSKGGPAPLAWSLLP
The target in data set [11] is Misshapen-like kinase 1 (Homo sapiens) (UniProt Q8N4C8). The experiment in a line: Inhibition of human MINK1 assessed as remaining activity at 10 uM in presence of ATP by radiometric kinase assay relative to control.
Data set [12] addresses Casein kinase 2 (Homo sapiens) (UniProt P67870+P68400+P19784+Q8NEV1). The experiment in a line: Inhibition of human CK2 assessed as remaining activity at 10 uM in presence of ATP by radiometric kinase assay relative to control. Format: protein assay.
In data set [13] the target is Tau-tubulin kinase 1 (Homo sapiens) (UniProt Q5TCY1). The experiment in a line: Inhibition of human TTBK1 assessed as remaining activity at 10 uM in presence of ATP by radiometric kinase assay relative to control.
The target of data set [14] is Tyrosine-protein kinase BTK (Homo sapiens) (UniProt Q06187). The experiment in a line: Inhibition of human BTK assessed as remaining activity at 10 uM in presence of ATP by radiometric kinase assay relative to control.
Chain of Tyrosine-protein kinase BTK (Homo sapiens) (Q06187 whole entry): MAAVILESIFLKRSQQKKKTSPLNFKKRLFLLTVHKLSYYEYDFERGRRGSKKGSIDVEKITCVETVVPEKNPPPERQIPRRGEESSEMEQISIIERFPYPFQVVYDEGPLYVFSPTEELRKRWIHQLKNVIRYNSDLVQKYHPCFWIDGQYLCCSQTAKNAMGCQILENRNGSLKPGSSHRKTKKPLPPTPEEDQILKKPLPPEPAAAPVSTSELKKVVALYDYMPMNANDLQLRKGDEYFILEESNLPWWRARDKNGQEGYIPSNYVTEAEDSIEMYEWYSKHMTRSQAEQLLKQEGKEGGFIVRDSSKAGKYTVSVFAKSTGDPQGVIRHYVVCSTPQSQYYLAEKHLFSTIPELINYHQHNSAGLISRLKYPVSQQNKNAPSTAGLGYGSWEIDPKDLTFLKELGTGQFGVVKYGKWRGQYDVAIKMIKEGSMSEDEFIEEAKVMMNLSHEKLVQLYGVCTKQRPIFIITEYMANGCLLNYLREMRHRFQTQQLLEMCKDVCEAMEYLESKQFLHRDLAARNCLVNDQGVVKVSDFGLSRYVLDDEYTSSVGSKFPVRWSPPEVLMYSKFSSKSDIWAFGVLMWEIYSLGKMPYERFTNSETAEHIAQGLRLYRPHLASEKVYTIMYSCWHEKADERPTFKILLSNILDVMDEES
The target in data set [15] is Ephrin type-B receptor 4 (Homo sapiens) (UniProt P54760). The experiment in a line: Inhibition of human EPH-B4 assessed as remaining activity at 10 uM in presence of ATP by radiometric kinase assay relative to control.
For data set [16], the target named is Receptor tyrosine-protein kinase erbB-4 (Homo sapiens) (UniProt Q15303). The experiment in a line: Inhibition of human HER4 assessed as remaining activity at 10 uM in presence of ATP by radiometric kinase assay relative to control.
Chain of Receptor tyrosine-protein kinase erbB-4 (Homo sapiens) (Q15303 whole entry): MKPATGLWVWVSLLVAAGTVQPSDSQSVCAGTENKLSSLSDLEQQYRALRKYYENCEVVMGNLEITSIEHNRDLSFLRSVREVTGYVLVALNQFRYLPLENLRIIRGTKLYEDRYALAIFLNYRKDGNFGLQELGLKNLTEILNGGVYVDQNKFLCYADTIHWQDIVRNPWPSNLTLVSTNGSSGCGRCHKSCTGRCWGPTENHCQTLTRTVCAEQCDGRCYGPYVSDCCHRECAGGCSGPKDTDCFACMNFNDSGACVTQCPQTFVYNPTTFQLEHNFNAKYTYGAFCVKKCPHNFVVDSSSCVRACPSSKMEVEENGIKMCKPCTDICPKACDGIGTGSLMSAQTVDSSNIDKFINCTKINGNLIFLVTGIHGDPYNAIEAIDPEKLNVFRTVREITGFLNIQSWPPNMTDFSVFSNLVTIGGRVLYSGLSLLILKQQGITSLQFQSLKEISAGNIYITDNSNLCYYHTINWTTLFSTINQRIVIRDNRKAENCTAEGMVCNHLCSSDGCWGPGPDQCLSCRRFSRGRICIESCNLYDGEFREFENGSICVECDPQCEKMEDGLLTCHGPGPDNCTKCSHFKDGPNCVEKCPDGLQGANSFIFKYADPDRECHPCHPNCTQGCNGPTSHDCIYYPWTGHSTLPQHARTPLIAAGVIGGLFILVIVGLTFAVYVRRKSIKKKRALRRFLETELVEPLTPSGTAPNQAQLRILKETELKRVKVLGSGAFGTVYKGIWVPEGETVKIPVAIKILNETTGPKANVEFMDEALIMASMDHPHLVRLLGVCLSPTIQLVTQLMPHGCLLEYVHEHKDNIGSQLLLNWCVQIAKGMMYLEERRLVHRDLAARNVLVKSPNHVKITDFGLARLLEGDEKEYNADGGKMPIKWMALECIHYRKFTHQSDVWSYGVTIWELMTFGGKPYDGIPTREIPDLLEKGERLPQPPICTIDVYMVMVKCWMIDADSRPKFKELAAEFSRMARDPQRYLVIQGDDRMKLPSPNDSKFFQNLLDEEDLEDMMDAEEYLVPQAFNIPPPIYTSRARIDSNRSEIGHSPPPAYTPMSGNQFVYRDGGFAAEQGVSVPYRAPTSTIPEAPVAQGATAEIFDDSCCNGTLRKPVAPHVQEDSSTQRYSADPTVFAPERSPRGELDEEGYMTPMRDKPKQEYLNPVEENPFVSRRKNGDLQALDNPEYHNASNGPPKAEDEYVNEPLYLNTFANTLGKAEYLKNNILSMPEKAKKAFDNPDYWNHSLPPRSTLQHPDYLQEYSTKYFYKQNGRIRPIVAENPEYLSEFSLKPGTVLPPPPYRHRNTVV
Data set [17] addresses Serine/threonine-protein kinase BRSK1 (Homo sapiens, UniProt Q8TDC3). The experiment in a line: Inhibition of human BRSK1 by FRET based Z-LYTE kinase assay.
Another data set concerns HT-29. The experiment in a line: Induction of cell cycle arrest in etoposide induced human HT-29 cells assessed as decrease in accumulation of cells at G2/M phase at 1 to 5 uM incubated for 24 hrs by BrdU and PI staining based flow cytometry analysis. Format: functional. To be noted: dose 1-5 µM. The method in brief: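 HT29 cells exposed for 24h, stained with bromodeoxyuridine and propidium iodide, and cell-cycle distribution measured by flow cytometry.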
(In general: A flow cytometer gives signals particle by particle.)

The next data set deals with Mus musculus. The experiment in a line: In vivo inhibition of CHK1 in CRTac:Ncr-Fox1 mouse xenografted with human HT-29 cells assessed as reduction of phosphorylation of CHK1 on S317 at 50 to 100 mg/kg, po administered for 24 hrs by Western blotting analysis. The following applies: dose 50-100 mg/kg. Format: functional, organism-based. The method in brief: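 HT29 s.c. xenografts in female athymic nude mice. Single gemcitabine dose 100mg/kg i.v. on day 0, then one inhibitor dose 50 or 100mg/kg p.o. (DPTW vehicle) 24h later. Tumors taken 24h after the last dose, western blotted, and signals quantified by normalizing to GAPDH.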
For orientation: Xenograft models place foreign cells or tissue in a host animal.

Data set [18] in a line: Toxicity in CRTac:Ncr-Fox1 mouse xenografted with human HT-29 cells assessed as body weight at 150 mg/kg, po administered for 10 days in presence of irinotecan relative to control. Type of data set: organism-based. To be noted: in vivo, 240 h, time 10 day.
The nature of data set [19]: Toxicity in Emu-Myc driven transgenic mouse transplant model of B-cell lymphoma assessed as reduction in weight of bone marrow at 150 mg/kg, po administered for 9 days. Format: organism-based. The following applies: in vivo, 216 h, time 9 day.

Structures are written as SMILES. pIC50: −log10 of the molar value. Activity calls are given as the source filed them. No cut-off for these calls is given here.

Chain of Mitogen-activated protein kinase 11 (Homo sapiens) (Q15759 whole entry): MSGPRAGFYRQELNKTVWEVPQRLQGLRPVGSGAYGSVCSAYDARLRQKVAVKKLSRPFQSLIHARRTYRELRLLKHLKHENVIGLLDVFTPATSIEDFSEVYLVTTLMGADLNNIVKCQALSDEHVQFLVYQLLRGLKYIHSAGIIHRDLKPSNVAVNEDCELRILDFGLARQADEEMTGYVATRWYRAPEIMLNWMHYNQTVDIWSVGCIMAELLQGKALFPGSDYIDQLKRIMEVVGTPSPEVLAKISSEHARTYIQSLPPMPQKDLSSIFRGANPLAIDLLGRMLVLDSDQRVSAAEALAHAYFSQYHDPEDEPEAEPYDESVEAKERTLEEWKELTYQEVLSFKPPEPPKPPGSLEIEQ
Chain of Serine/threonine-protein kinase BRSK1 (Q8TDC3 whole entry): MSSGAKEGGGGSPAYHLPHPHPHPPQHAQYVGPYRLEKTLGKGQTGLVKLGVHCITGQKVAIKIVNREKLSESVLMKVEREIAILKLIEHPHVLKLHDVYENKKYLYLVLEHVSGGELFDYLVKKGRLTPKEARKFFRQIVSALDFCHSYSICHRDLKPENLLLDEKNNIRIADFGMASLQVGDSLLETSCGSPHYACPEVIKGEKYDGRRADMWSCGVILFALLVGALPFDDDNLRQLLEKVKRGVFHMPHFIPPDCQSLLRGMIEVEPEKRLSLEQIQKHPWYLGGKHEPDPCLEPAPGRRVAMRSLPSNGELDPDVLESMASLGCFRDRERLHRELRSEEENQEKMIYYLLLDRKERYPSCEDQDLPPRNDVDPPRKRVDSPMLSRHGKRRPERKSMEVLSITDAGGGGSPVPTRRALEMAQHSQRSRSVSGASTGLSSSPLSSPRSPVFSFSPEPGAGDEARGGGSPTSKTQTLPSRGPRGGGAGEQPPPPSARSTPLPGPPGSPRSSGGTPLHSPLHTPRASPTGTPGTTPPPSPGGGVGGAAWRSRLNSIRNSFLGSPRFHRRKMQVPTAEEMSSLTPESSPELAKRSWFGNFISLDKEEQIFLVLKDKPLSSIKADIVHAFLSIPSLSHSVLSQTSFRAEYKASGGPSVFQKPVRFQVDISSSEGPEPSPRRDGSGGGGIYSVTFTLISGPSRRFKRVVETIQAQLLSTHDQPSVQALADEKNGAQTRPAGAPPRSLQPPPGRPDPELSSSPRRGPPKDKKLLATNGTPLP
Chain of MAP kinase-activated protein kinase 5 (Homo sapiens) (Q8IW41 whole entry): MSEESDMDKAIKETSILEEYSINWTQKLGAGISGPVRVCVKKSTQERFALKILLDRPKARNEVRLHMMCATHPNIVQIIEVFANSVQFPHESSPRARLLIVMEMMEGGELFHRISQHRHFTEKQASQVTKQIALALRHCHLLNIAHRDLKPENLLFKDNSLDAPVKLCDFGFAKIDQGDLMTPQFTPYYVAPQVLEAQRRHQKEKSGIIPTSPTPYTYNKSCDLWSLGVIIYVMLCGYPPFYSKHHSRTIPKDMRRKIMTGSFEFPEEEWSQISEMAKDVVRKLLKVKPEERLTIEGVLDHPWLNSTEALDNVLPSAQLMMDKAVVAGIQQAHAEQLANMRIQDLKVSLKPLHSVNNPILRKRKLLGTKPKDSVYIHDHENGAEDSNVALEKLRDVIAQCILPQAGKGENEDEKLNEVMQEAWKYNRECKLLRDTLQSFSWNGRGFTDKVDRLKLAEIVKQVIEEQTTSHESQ

In general, Tmax refers to the time from dosing to the highest level. The pIC50 is the IC50 on a negative log10 scale, so that one unit is a factor of ten. Low values mean a large IC50, high ones a small IC50. As to `N#Cc1cnc(Nc2cc(NC[C@H]3CNCCO3)c(C(F)(F)F)cn2)cn1` [SRA-737], the Activity in data set [1] is 101%; in [3], 90%; in [4], 95%; in [5], 67%; in [6], 114%; in data set [7], 71%. Also, the Activity in data set [8] amounted to 59%; in [9], 21%; in [10], 88%; in data set [11] it was 44%; in [12] it was 81%; in data set [13], 82%. Also, the Activity in data set [14] was 72%; in data set [15], 81%; in data set [16], 110%; in data set [18], 98%; in data set [19], “Toxic”. Also, the Tmax in data set [2] came to 30 min. The molecule further gave a pIC50 in [17] of 5.78. Also, the outcome in the data set with HT-29 was Active. The outcome with Mus musculus was inactive.
